From ChEMBL document CHEMBL4368942, “Dual inhibitors of RAF-MEK-ERK and PI3K-PDK1-AKT pathways: Design, synthesis and preliminary anticancer activity studies of 3-substituted-5-(phenylamino) indolone derivatives” (Bioorg Med Chem, 2019)
Active and inactive are the calls of the source. The calls are words filed in the database; no cut-off is given here.

Key:
A549 [1] = experiment: Antiproliferative activity against human A549 cells after 48 hrs by MTT assay; assay type: functional, cell-based; conditions: A549, 48 h
Outline: (§1)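 Cells grown in DMEM with 10% FBS and penicillin/streptomycin at 37°C, 5% CO2. 2 × 10^5 cells seeded per well in 200 µL medium. Compounds added 30 min after seeding, then 48 h incubation at 37°C. MTT (5 mg/ml stock) added for the last 4 h. Formazan dissolved in DMSO.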

NCI-H460 = experiment: Antiproliferative activity against human NCI-H460 cells after 48 hrs by MTT assay; assay type: functional, cell-based; conditions: NCI-H460, 48 h; outline: as §1
A549 [2] = experiment: Inhibition of RAF/MEK/ERK in human A549 cells assessed as reduction in ERK phosphorylation at 1 uM after 8 hrs by Western blot analysis relative to control; assay type: cell-based
Outline: (§2)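 Western blot with primary antibody in BSA overnight at 4°C. Washes in TBS/0.05% Tween-20, then secondary antibody for 1 h at room temperature. Chemiluminescent detection. p-ERK or p-AKT band density normalized to β-actin loading control versus control. Average of three independent experiments.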

A549 [3] = experiment: Inhibition of PI3K/PDK1/AKT in human A549 cells assessed as reduction in AKT phosphorylation at 1 uM after 8 hrs by Western blot analysis; assay type: cell-based; outline: as §2
A549 [4] = experiment: Inhibition of PI3K/PDK1/AKT in human A549 cells assessed as remaining AKT phosphorylation level at 1 uM after 8 hrs by Western blot analysis
A549 [5] = experiment: Induction of apoptosis in human A549 cells assessed as viable cells at 2.5 uM after 12 hrs by Annexin V-FITC/propidium iodide staining-based flow cytometric analysis (reference value: 90.6%); assay type: functional; conditions: A549, 12 h, read-out: Activity
Outline: (§3)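 After 12 h treatment with DMSO as control, A549 cells were harvested by trypsin, washed twice in PBS and resuspended at 1 × 10^6 cells/mL in binding buffer. Annexin V-FITC and PI staining for 30 min at room temperature in the dark. Flow cytometry with 488 nm excitation, FITC read at 530 nm and PI at 670 nm. Quadrant percentages are means of three independent experiments.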

A549 [6] = experiment: Induction of apoptosis in human A549 cells assessed as early apoptotic cells at 2.5 uM after 12 hrs by Annexin V-FITC/propidium iodide staining-based flow cytometric analysis (reference value: 7.19%); assay type: functional; outline: as §3
A549 [7] = experiment: Induction of apoptosis in human A549 cells assessed as late apoptotic cells at 2.5 uM after 12 hrs by Annexin V-FITC/propidium iodide staining-based flow cytometric analysis (reference value: 0.76%); assay type: functional; outline: as §3
A549 [8] = experiment: Induction of apoptosis in human A549 cells assessed as necrotic cells at 2.5 uM after 12 hrs by Annexin V-FITC/propidium iodide staining-based flow cytometric analysis (reference value: 1.42%); assay type: functional; outline: as §3
A549 [9] = experiment: Induction of apoptosis in human A549 cells assessed as viable cells at 5 uM after 12 hrs by Annexin V-FITC/propidium iodide staining-based flow cytometric analysis (reference value: 90.6%); assay type: functional; conditions: A549, 12 h, read-out: Activity; outline: as §3
A549 [10] = experiment: Induction of apoptosis in human A549 cells assessed as early apoptotic cells at 5 uM after 12 hrs by Annexin V-FITC/propidium iodide staining-based flow cytometric analysis (reference value: 7.19%); assay type: functional; outline: as §3
A549 [11] = experiment: Induction of apoptosis in human A549 cells assessed as late apoptotic cells at 5 uM after 12 hrs by Annexin V-FITC/propidium iodide staining-based flow cytometric analysis (reference value: 0.76%); assay type: functional; outline: as §3
A549 [12] = experiment: Induction of apoptosis in human A549 cells assessed as necrotic cells at 5 uM after 12 hrs by Annexin V-FITC/propidium iodide staining-based flow cytometric analysis (reference value: 1.42%); assay type: functional; outline: as §3
A549 [13] = experiment: Inhibition of RAF/MEK/ERK in human A549 cells assessed as reduction in ERK phosphorylation after 8 hrs by Western blot analysis; assay type: cell-based; outline: as §2
A549 [14] = experiment: Inhibition of PI3K/PDK1/AKT in human A549 cells assessed as reduction in AKT phosphorylation after 8 hrs by Western blot analysis; assay type: cell-based; outline: as §2
A549 [15] = experiment: Inhibition of RAF/MEK/ERK in human A549 cells assessed as reduction in ERK phosphorylation at 2.5 uM after 8 hrs by Western blot analysis; assay type: cell-based; outline: as §2
A549 [16] = experiment: Inhibition of PI3K/PDK1/AKT in human A549 cells assessed as reduction in AKT phosphorylation at 2.5 uM after 8 hrs by Western blot analysis; assay type: cell-based; outline: as §2

| Structure (SMILES) | IC50 (A549 [1]) [µM] | IC50 (NCI-H460) [µM] | other results |
| --- | --- | --- | --- |
| O=C1Nc2ccc(Nc3ccc(F)cc3)cc2C1Cc1ccc2c(c1)OCO2 (configuration not stated) | > 30 | > 100 |  |
| O=C1Nc2ccc(Nc3ccccc3Cl)cc2C1(O)Cc1ccccc1 (configuration not stated) | 2.3 | 14.6 |  |
| Cc1ccc(Nc2ccc3c(c2)/C(=C\C2CCCCC2)C(=O)N3)cc1 | 28.2 | 45.5 |  |
| CCCCC1(O)C(=O)Nc2ccc(Nc3ccc(C)cc3)cc21 (configuration not stated) | 7.5 | 31.8 |  |
| CCCCCC1(O)C(=O)Nc2ccc(Nc3ccc(F)cc3)cc21 (configuration not stated) | 5.9 | > 100 |  |
| O=C1Nc2ccc(Nc3ccc(Cl)cc3)cc2/C1=C\c1ccccc1 | 15 | 13.5 |  |
| CCCCC1(O)C(=O)Nc2ccc(Nc3ccc(F)cc3)cc21 (configuration not stated) | 6.5 | 32.5 |  |
| Cc1ccc(Nc2ccc3c(c2)C(Cc2ccc4c(c2)OCO4)C(=O)N3)cc1 (configuration not stated) | 18.9 | 63.6 |  |
| Cn1cnc2c(F)c(Nc3ccc(Br)cc3Cl)c(C(=O)NOCCO)cc21 [SELUMETINIB] | 5.2 |  | inhibition (A549 [2]): 65%; inhibition (A549 [3]): inactive |
| CC(C)CCC1C(=O)Nc2ccc(Nc3ccc(Cl)cc3)cc21 (configuration not stated) | 2 | 48.7 |  |
| O=C1Nc2ccc(Nc3ccc(F)cc3)cc2/C1=C\c1ccc2c(c1)OCO2 | 26.3 | > 100 |  |
| CC(C)C/C=C1/C(=O)Nc2ccc(Nc3ccc(Cl)cc3)cc21 | 7.4 | 50.9 |  |
| CC(C)CCC1(O)C(=O)Nc2ccc(Nc3ccc(F)cc3)cc21 (configuration not stated) | 5.7 | 16.8 |  |
| CC(C)CCC1(O)C(=O)Nc2ccc(Nc3ccc(Cl)cc3)cc21 (configuration not stated) | 2.7 | 25 |  |
| NC1(c2ccc(-c3nc4ccn5c(=O)[nH]nc5c4cc3-c3ccccc3)cc2)CCC1 [MK-2206] | 8.1 |  | inhibition (A549 [2]): Active; remaining p-AKT level (A549 [4]): 33% |
| O=C1Nc2ccc(Nc3ccc(Cl)cc3)cc2C1Cc1ccc2c(c1)OCO2 (configuration not stated) | 6 | 36.7 |  |
| Cc1ccc(Nc2ccc3c(c2)C(CCC(C)C)C(=O)N3)cc1 (configuration not stated) | 6.6 | 55.3 |  |
| O=C1Nc2ccc(Nc3ccc(Cl)cc3)cc2C1CC1CCCCC1 (configuration not stated) | 16.6 | > 100 |  |
| CC(C)CCC1(O)C(=O)Nc2ccc(Nc3ccc(C(F)(F)F)cc3)cc21 (configuration not stated) | 4.2 | 17.2 |  |
| CCCCCC1(O)C(=O)Nc2ccc(Nc3ccc(OC)cc3)cc21 (configuration not stated) | 8 | 16.2 |  |
| O=C1Nc2ccc(Nc3ccc(Cl)cc3)cc2/C1=C\c1ccc2c(c1)OCO2 | 3.1 | 24.6 |  |
| CCCCCC1(O)C(=O)Nc2ccc(Nc3ccc(C)cc3)cc21 (configuration not stated) | 8.1 | > 100 |  |
| CCCCC1(O)C(=O)Nc2ccc(Nc3ccc(Cl)cc3)cc21 (configuration not stated) | 2.8 | 24.4 |  |

| Structure (SMILES) | IC50 (A549 [1]) [µM] | IC50 (NCI-H460) [µM] | other results |
| --- | --- | --- | --- |
| O=C1Nc2ccc(Nc3ccc(Cl)cc3)cc2C1(O)Cc1ccccc1 (configuration not stated) | 3.1 | 20.2 |  |
| O=C1Nc2ccc(Nc3ccc(C(F)(F)F)cc3)cc2C1(O)Cc1ccc2c(c1)OCO2 (configuration not stated) | 1.8 | 18.2 | viability at 2.5 µM (A549 [5]): 82.7%; Activity (A549 [6]): 11.6%; Activity (A549 [7]): 3.39%; Activity (A549 [8]): 2.25%; viability at 5 µM (A549 [9]): 65.3%; Activity (A549 [10]): 25.5%; Activity (A549 [11]): 7.57%; Activity (A549 [12]): 1.7%; inhibition (A549 [13]): Dose-dependent effect; inhibition (A549 [14]): Dose-dependent effect; inhibition (A549 [15]): Active; inhibition (A549 [16]): Active |
| CCCCCCC1(O)C(=O)Nc2ccc(Nc3ccc(C)cc3)cc21 (configuration not stated) | 12.1 | > 100 |  |
| CCCCCCC1(O)C(=O)Nc2ccc(Nc3ccc(C(F)(F)F)cc3)cc21 (configuration not stated) | 2.8 | 18.8 |  |
| CCCCCCC1(O)C(=O)Nc2ccc(Nc3ccc(OC)cc3)cc21 (configuration not stated) | 18.6 | > 100 |  |
| O=C1Nc2ccc(Nc3ccc(F)cc3)cc2C1(O)Cc1ccccc1 (configuration not stated) | 3 | 18.1 |  |
| CCCCC1(O)C(=O)Nc2ccc(Nc3ccc(C(F)(F)F)cc3)cc21 (configuration not stated) | 2.3 | 12 |  |
| CCCCCC1(O)C(=O)Nc2ccc(Nc3ccc(C(F)(F)F)cc3)cc21 (configuration not stated) | 2.2 | 16.3 |  |
| O=C1Nc2ccc(Nc3ccc(F)cc3)cc2C1(O)Cc1ccc2c(c1)OCO2 (configuration not stated) | 24.9 | 80.4 |  |
| CCCCCC1(O)C(=O)Nc2ccc(Nc3ccc(Cl)cc3)cc21 (configuration not stated) | 1.9 | 40.8 | viability at 2.5 µM (A549 [5]): 83.2%; Activity (A549 [6]): 11.9%; Activity (A549 [7]): 2.57%; Activity (A549 [8]): 2.31%; viability at 5 µM (A549 [9]): 72.3%; Activity (A549 [10]): 20.3%; Activity (A549 [11]): 5.65%; Activity (A549 [12]): 1.82% |
| O=C1Nc2ccc(Nc3ccc(Cl)cc3)cc2C1(O)Cc1ccc2c(c1)OCO2 (configuration not stated) | 3 | 26.6 |  |
| Cc1ccc(Nc2ccc3c(c2)/C(=C\c2ccc4c(c2)OCO4)C(=O)N3)cc1 | 16.7 | > 100 |  |
| Cc1ccc(Nc2ccc3c(c2)C(O)(Cc2ccc4c(c2)OCO4)C(=O)N3)cc1 (configuration not stated) | 11.9 | 14.7 |  |
| Cc1ccc(Nc2ccc3c(c2)C(O)(CCC(C)C)C(=O)N3)cc1 (configuration not stated) | 12.5 | 22.7 |  |
| Cc1ccc(Nc2ccc3c(c2)C(CC2CCCCC2)C(=O)N3)cc1 (configuration not stated) | > 30 | > 100 |  |
| CCC/C=C1/C(=O)Nc2ccc(Nc3ccc(C)cc3)cc21 | 3.6 | 19 |  |
| Cc1ccc(Nc2ccc3c(c2)C(O)(Cc2ccccc2)C(=O)N3)cc1 (configuration not stated) | 4.1 | 31.6 |  |
| COc1ccc(Nc2ccc3c(c2)C(O)(Cc2ccccc2)C(=O)N3)cc1 (configuration not stated) | > 30 | > 100 |  |
| CCCCCCC1(O)C(=O)Nc2ccc(Nc3ccc(Cl)cc3)cc21 (configuration not stated) | 5.4 | 30.3 |  |
| O=C1Nc2ccc(Nc3ccc(Cl)cc3)cc2/C1=C\C1CCCCC1 | 2.4 | 13.2 |  |
| O=C1Nc2ccc(Nc3ccc(C(F)(F)F)cc3)cc2C1(O)Cc1ccccc1 (configuration not stated) | 2 | 9.1 |  |
| CCCCCCC1(O)C(=O)Nc2ccc(Nc3ccc(F)cc3)cc21 (configuration not stated) | 12 | 50.7 |  |
